Laboratory results from ChEMBL document CHEMBL3045743, “Synthesis and herbicidal activity of isoindoline-1,3-dione substituted benzoxazinone derivatives containing a carboxylic ester group” (J Agric Food Chem, 2009).

Columns and labels:
[1] = tested on: Gossypium; assay: Phytotoxicity against Gossypium (cotton) assessed as growth inhibition at 37.5 g.a.i/ha pre-emergent application measured after 15 days by greenhouse crop selectivity assay; type: organism-based; details: in vivo, other, 360 h
Procedure, shortened: (§1)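 Pre-emergence greenhouse crop selectivity test on pot-grown plants in clay soil (pH 6.5, 1.7% organic matter, 37.5% clay, CEC 12.9 cmol/kg). Stock solutions were diluted with water and applied at 300, 150, 75 or 37.5 g a.i./ha, in triplicate. After 15 days, phytotoxicity was scored visually against untreated controls as % crop growth inhibition, averaged over the triplicates.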

[2] = tested on: Chenopodium album; assay: Pre-emergence herbicidal activity against Chenopodium album assessed as growth inhibition at 7.5 g.a.i./ha applied 24 hr after seeds were sown measured after 15 days; type: functional; details: read-out: GI
Procedure, shortened: (§2)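 Weeds sown 5 mm deep in pots of greenhouse clay soil (pH 6.5, 37.5% clay, CEC 12.9 cmol/kg) and grown at 22-25 °C. Water-diluted formulation was applied pre-emergence 24 h after sowing. Untreated and DMF solvent controls were included. Growth inhibition was visually rated in % against untreated controls after 15 days, as the mean of triplicates.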

[3] = tested on: Amaranthus spinosus; assay: Pre-emergence herbicidal activity against Amaranthus spinosus assessed as growth inhibition at 37.5 g.a.i./ha applied 24 hr after seeds were sown measured after 15 days; type: functional; details: read-out: GI; procedure, shortened: as §2
[4] = Phytotoxicity against Triticum aestivum (wheat) assessed as growth inhibition at 150 g.a.i/ha pre-emergent application measured after 15 days by greenhouse crop selectivity assay; type: organism-based; details: in vivo, 150 g.a.i/ha, read-out: GI; procedure, shortened: as §1
[5] = tested on: Gossypium; assay: Phytotoxicity against Gossypium (cotton) assessed as growth inhibition at 150 g.a.i/ha pre-emergent application measured after 15 days by greenhouse crop selectivity assay; type: organism-based; details: in vivo, other, 360 h; procedure, shortened: as §1
[6] = tested on: Abutilon theophrasti; assay: Post-emergence herbicidal activity against Abutilon theophrasti (velvetleaf) assessed as growth inhibition at 37.5 g.a.i./ha applied at two-leaf stage measured after 15 days; type: functional; details: 360 h, read-out: GI
Procedure, shortened: (§3)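 Pot-grown weeds sown 5 mm deep in greenhouse clay soil (pH 6.5, 1.7% organic matter, CEC 12.9 cmol/kg) at 22-25 °C. Stock diluted with water and sprayed post-emergence: dicots at 2-leaf stage, monocots at 1-leaf stage. Untreated and DMF solvent controls were included. % growth inhibition was scored visually versus untreated controls after 15 days. Triplicates averaged.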

[7] = tested on: Chenopodium album; assay: Post-emergence herbicidal activity against Chenopodium album assessed as growth inhibition at 7.5 g.a.i./ha applied at two-leaf stage measured after 15 days; type: functional; details: 360 h, read-out: GI; procedure, shortened: as §3
[8] = tested on: Amaranthus spinosus; assay: Post-emergence herbicidal activity against Amaranthus spinosus assessed as growth inhibition at 7.5 g.a.i./ha applied at two-leaf stage measured after 15 days; type: functional; details: 360 h, read-out: GI; procedure, shortened: as §3
[9] = tested on: Abutilon theophrasti; assay: Pre-emergence herbicidal activity against Abutilon theophrasti (velvetleaf) assessed as growth inhibition at 75 g.a.i./ha applied 24 hr after seeds were sown measured after 15 days; type: functional; details: read-out: GI; procedure, shortened: as §2
[10] = tested on: Chenopodium album; assay: Post-emergence herbicidal activity against Chenopodium album assessed as growth inhibition at 15 g.a.i./ha applied at two-leaf stage measured after 15 days; type: functional; details: 360 h, read-out: GI; procedure, shortened: as §3
[11] = tested on: Chenopodium album; assay: Post-emergence herbicidal activity against Chenopodium album assessed as growth inhibition at 75 g.a.i./ha applied at two-leaf stage measured after 15 days; type: functional; details: 360 h, read-out: GI; procedure, shortened: as §3
[12] = tested on: Setaria viridis; assay: Post-emergence herbicidal activity against Setaria viridis (green foxtail) assessed as growth inhibition at 7.5 g.a.i./ha applied at one-leaf stage measured after 15 days; type: functional; details: 360 h, read-out: GI; procedure, shortened: as §3
[13] = tested on: Digitaria sanguinalis; assay: Post-emergence herbicidal activity against Digitaria sanguinalis(hairy crabgrass) assessed as growth inhibition at 15 g.a.i./ha applied at one-leaf stage measured after 15 days; type: functional; details: 360 h, read-out: GI; procedure, shortened: as §3
[14] = tested on: Setaria viridis; assay: Pre-emergence herbicidal activity against Setaria viridis (green foxtail) assessed as growth inhibition at 75 g.a.i./ha applied 24 hr after seeds were sown measured after 15 days; type: functional; details: read-out: GI
Procedure, shortened: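 Preliminary pre-emergence screen at a single rate of 75 g a.i./ha. Stock diluted with water and sprayed on greenhouse pots 24 h after seeds were sown 5 mm deep in clay soil (pH 6.5, 1.7% organic matter); grown at 22-25 °C. Untreated and DMF solvent controls included; triplicate. Visual % growth inhibition vs untreated after 15 days, averaged and banded (>80% top band).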

[15] = tested on: Glycine max; assay: Phytotoxicity against Glycine max (soybean) assessed as growth inhibition at 150 g.a.i/ha pre-emergent application measured after 15 days by greenhouse crop selectivity assay; type: organism-based; details: in vivo, other, 360 h; procedure, shortened: as §1
[16] = tested on: Echinochloa crus-galli; assay: Pre-emergence herbicidal activity against Echinochloa crus-galli (barnyard grass) assessed as growth inhibition at 37.5 g.a.i./ha applied 24 hr after seeds were sown measured after 15 days; type: functional; details: read-out: GI; procedure, shortened: as §2
[17] = tested on: Abutilon theophrasti; assay: Post-emergence herbicidal activity against Abutilon theophrasti (velvetleaf) assessed as growth inhibition at 15 g.a.i./ha applied at two-leaf stage measured after 15 days; type: functional; details: 360 h, read-out: GI; procedure, shortened: as §3
[18] = tested on: Brassica rapa subsp. oleifera; assay: Phytotoxicity against Brassica rapa subsp. oleifera assessed as growth inhibition at 150 g.a.i/ha pre-emergent application measured after 15 days by greenhouse crop selectivity assay; type: functional; details: pre-emergence, 360 h, read-out: GI
Procedure, shortened: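 Pot-grown crop in greenhouse clay soil (pH 6.5, 1.7% organic matter, 37.5% clay, CEC 12.9 cmol/kg). Stock diluted with water and applied pre-emergence at 300, 150, 75 or 37.5 g a.i./ha. Cultivated 15 days, then phytotoxicity scored visually as % growth inhibition versus untreated controls. Triplicate treatments, averaged.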

[19] = tested on: Amaranthus spinosus; assay: Post-emergence herbicidal activity against Amaranthus spinosus assessed as growth inhibition at 37.5 g.a.i./ha applied at two-leaf stage measured after 15 days; type: functional; details: 360 h, read-out: GI; procedure, shortened: as §3
[20] = tested on: Arachis hypogaea; assay: Phytotoxicity against Arachis hypogaea (peanut) assessed as growth inhibition at 300 g.a.i/ha pre-emergent application measured after 15 days by greenhouse crop selectivity assay; type: organism-based; details: in vivo, other, 360 h; procedure, shortened: as §1
[21] = tested on: Setaria viridis; assay: Post-emergence herbicidal activity against Setaria viridis (green foxtail) assessed as growth inhibition at 15 g.a.i./ha applied at one-leaf stage measured after 15 days; type: functional; details: 360 h, read-out: GI; procedure, shortened: as §3
[22] = tested on: Abutilon theophrasti; assay: Pre-emergence herbicidal activity against Abutilon theophrasti (velvetleaf) assessed as growth inhibition at 15 g.a.i./ha applied 24 hr after seeds were sown measured after 15 days; type: functional; details: read-out: GI; procedure, shortened: as §2
[23] = tested on: Gossypium; assay: Phytotoxicity against Gossypium (cotton) assessed as growth inhibition at 75 g.a.i/ha pre-emergent application measured after 15 days by greenhouse crop selectivity assay; type: organism-based; details: in vivo, other, 360 h; procedure, shortened: as §1
[24] = tested on: Abutilon theophrasti; assay: Pre-emergence herbicidal activity against Abutilon theophrasti (velvetleaf) assessed as growth inhibition at 37.5 g.a.i./ha applied 24 hr after seeds were sown measured after 15 days; type: functional; details: read-out: GI; procedure, shortened: as §2
[25] = tested on: Setaria viridis; assay: Pre-emergence herbicidal activity against Setaria viridis (green foxtail) assessed as growth inhibition at 37.5 g.a.i./ha applied 24 hr after seeds were sown measured after 15 days; type: functional; details: read-out: GI; procedure, shortened: as §2
[26] = Phytotoxicity against Oryza sativa (rice) assessed as growth inhibition at 37.5 g.a.i/ha pre-emergent application measured after 15 days by greenhouse crop selectivity assay; type: organism-based, L.; details: in vivo, 37.5 g.a.i/ha, read-out: GI; procedure, shortened: as §1
[27] = tested on: Setaria viridis; assay: Pre-emergence herbicidal activity against Setaria viridis (green foxtail) assessed as growth inhibition at 7.5 g.a.i./ha applied 24 hr after seeds were sown measured after 15 days; type: functional; details: read-out: GI
Procedure, shortened: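 Secondary pre-emergence test run at 7.5, 15 and 37.5 g a.i./ha on pot-grown weeds in a greenhouse at 22-25 °C. Seeds sown 5 mm deep in clay soil (pH 6.5, 1.7% organic matter, CEC 12.9 cmol/kg). Stock diluted with water and applied 24 h after sowing. Done in triplicate; visual % growth inhibition vs untreated after 15 days, averaged.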

Row | Structure (SMILES) | growth inhibition (GI) [1] | inhibition of growth at 7.5 g/ha [2] [%] | inhibition of growth at 37.5 g/ha [3] [%] | growth inhibition (GI) [5] | inhibition of growth at 37.5 g/ha [6] [%] | inhibition of growth at 7.5 g/ha [7] [%] | inhibition of growth at 7.5 g/ha [8] [%] | inhibition of growth at 75 g/ha [9] [%] | inhibition of growth at 15 g/ha [10] [%] | inhibition of growth at 75 g/ha [11] [%] | inhibition of growth at 7.5 g/ha [12] [%] | inhibition of growth at 15 g/ha [13] [%] | inhibition of growth at 75 g/ha [14] [%] | inhibition of growth at 37.5 g/ha [16] [%] | inhibition of growth at 15 g/ha [17] [%] | inhibition of growth at 150 g/ha [18] [%] | inhibition of growth at 37.5 g/ha [19] [%] | growth inhibition (GI) [20] | inhibition of growth at 15 g/ha [21] [%] | inhibition of growth at 15 g/ha [22] [%] | other results
1 | COC(=O)C(C)N1C(=O)C(C)Oc2cc(F)c(N3C(=O)C4=C(CCCC4)C3=O)cc21 (stereo not given) | Not Active | 100 | 100 | Not Active | 100 | 100 | 100 | > 80 | 100 | > 80 | 10 | 20 | > 80 | 80 | 100 | > 10 | 100 | Not Active | 50 | 60 | inhibition at 360 h [4]: > 10%; growth inhibition (GI) [15]: Not Active; growth inhibition (GI) [23]: Not Active; inhibition of growth at 37.5 g/ha [24]: 70%; inhibition of growth at 37.5 g/ha [25]: 80%; inhibition at 360 h [26]: > 10%; inhibition of growth at 7.5 g/ha [27]: 0%
2 | CCOC(=O)C(C)N1C(=O)C(C)Oc2cc(F)c(N3C(=O)C4=C(CCCC4)C3=O)cc21 (stereo not given) | Not Active | 100 | 100 | Not Active | 100 | 100 | 100 | > 80 | 100 | > 80 | 20 | 30 | > 80 | 30 | 100 | > 10 | 100 | Not Active | 30 | 0 | inhibition at 360 h [4]: > 10%; growth inhibition (GI) [15]: Not Active; growth inhibition (GI) [23]: Not Active; inhibition of growth at 37.5 g/ha [24]: 20%; inhibition of growth at 37.5 g/ha [25]: 60%; inhibition at 360 h [26]: > 10%; inhibition of growth at 7.5 g/ha [27]: 0%
3 | C#CCN1C(=O)COc2cc(F)c(N3C(=O)C4=C(CCCC4)C3=O)cc21 [FLUMIOXAZIN] | Not Active | 100 | 100 | Not Active | 100 | 100 | 100 | > 80 | 100 | > 80 | 80 | 90 | > 80 | 70 | 100 | > 10 | 100 | Not Active | 90 | 80 | inhibition at 360 h [4]: > 10%; growth inhibition (GI) [23]: Not Active; inhibition of growth at 37.5 g/ha [24]: 100%; inhibition of growth at 37.5 g/ha [25]: 80%; inhibition at 360 h [26]: > 10%; inhibition of growth at 7.5 g/ha [27]: 0%
4 | CCOC(=O)C(CC)N1C(=O)C(C)Oc2cc(F)c(N3C(=O)C4=C(CCCC4)C3=O)cc21 (stereo not given) | Not Active | 100 | 100 | Not Active | 100 | 100 | 100 | > 80 | 100 | > 80 | 20 | 50 | > 80 | 0 | 100 | > 10 | 100 | Not Active | 30 | 40 | growth inhibition (GI) [15]: Not Active; growth inhibition (GI) [23]: Not Active; inhibition of growth at 37.5 g/ha [24]: 70%; inhibition of growth at 37.5 g/ha [25]: 0%; inhibition of growth at 7.5 g/ha [27]: 0%
